Assays:
Format in all cases: biochemical
IP3R2 [1] = target: IP3R2 (Mus musculus, UniProt Q9Z329); experiment: Ca2+ release from stores of permeabilized DT40 cells
Summary of the method: (§1)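 DT40 cells lacking all endogenous IP3R genes were stably transfected with the IP3R construct and selected with G418 (2 mg/ml). Intracellular stores were loaded with Mag-fluo-4, and cells were permeabilized with saponin (10 μg/ml) at 20 °C in cytosol-like medium (free Ca²⁺ 220 nM, pH 7.0). After MgATP (1.5 mM) loading reached steady state, IP3 was added with thapsigargin (1 μM). Release was expressed as a fraction of ionomycin (1 μM) release.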

IP3R2 [2] = target: IP3R2 (Mus musculus, UniProt Q9Z329, G1969A/G1971A/G1974A); experiment: Ca2+ release from stores of permeabilized DT40-ΔATPB cells
Summary of the method: as §1

IP3R3 = IP3R3 (Rattus norvegicus, UniProt Q63269); experiment: Ca2+ release from stores of permeabilized DT40 cells

Chain of IP3R2 (Mus musculus, UniProt Q9Z329, G1969A/G1971A/G1974A) (Q9Z329 whole entry G1969A/G1971A/G1974A): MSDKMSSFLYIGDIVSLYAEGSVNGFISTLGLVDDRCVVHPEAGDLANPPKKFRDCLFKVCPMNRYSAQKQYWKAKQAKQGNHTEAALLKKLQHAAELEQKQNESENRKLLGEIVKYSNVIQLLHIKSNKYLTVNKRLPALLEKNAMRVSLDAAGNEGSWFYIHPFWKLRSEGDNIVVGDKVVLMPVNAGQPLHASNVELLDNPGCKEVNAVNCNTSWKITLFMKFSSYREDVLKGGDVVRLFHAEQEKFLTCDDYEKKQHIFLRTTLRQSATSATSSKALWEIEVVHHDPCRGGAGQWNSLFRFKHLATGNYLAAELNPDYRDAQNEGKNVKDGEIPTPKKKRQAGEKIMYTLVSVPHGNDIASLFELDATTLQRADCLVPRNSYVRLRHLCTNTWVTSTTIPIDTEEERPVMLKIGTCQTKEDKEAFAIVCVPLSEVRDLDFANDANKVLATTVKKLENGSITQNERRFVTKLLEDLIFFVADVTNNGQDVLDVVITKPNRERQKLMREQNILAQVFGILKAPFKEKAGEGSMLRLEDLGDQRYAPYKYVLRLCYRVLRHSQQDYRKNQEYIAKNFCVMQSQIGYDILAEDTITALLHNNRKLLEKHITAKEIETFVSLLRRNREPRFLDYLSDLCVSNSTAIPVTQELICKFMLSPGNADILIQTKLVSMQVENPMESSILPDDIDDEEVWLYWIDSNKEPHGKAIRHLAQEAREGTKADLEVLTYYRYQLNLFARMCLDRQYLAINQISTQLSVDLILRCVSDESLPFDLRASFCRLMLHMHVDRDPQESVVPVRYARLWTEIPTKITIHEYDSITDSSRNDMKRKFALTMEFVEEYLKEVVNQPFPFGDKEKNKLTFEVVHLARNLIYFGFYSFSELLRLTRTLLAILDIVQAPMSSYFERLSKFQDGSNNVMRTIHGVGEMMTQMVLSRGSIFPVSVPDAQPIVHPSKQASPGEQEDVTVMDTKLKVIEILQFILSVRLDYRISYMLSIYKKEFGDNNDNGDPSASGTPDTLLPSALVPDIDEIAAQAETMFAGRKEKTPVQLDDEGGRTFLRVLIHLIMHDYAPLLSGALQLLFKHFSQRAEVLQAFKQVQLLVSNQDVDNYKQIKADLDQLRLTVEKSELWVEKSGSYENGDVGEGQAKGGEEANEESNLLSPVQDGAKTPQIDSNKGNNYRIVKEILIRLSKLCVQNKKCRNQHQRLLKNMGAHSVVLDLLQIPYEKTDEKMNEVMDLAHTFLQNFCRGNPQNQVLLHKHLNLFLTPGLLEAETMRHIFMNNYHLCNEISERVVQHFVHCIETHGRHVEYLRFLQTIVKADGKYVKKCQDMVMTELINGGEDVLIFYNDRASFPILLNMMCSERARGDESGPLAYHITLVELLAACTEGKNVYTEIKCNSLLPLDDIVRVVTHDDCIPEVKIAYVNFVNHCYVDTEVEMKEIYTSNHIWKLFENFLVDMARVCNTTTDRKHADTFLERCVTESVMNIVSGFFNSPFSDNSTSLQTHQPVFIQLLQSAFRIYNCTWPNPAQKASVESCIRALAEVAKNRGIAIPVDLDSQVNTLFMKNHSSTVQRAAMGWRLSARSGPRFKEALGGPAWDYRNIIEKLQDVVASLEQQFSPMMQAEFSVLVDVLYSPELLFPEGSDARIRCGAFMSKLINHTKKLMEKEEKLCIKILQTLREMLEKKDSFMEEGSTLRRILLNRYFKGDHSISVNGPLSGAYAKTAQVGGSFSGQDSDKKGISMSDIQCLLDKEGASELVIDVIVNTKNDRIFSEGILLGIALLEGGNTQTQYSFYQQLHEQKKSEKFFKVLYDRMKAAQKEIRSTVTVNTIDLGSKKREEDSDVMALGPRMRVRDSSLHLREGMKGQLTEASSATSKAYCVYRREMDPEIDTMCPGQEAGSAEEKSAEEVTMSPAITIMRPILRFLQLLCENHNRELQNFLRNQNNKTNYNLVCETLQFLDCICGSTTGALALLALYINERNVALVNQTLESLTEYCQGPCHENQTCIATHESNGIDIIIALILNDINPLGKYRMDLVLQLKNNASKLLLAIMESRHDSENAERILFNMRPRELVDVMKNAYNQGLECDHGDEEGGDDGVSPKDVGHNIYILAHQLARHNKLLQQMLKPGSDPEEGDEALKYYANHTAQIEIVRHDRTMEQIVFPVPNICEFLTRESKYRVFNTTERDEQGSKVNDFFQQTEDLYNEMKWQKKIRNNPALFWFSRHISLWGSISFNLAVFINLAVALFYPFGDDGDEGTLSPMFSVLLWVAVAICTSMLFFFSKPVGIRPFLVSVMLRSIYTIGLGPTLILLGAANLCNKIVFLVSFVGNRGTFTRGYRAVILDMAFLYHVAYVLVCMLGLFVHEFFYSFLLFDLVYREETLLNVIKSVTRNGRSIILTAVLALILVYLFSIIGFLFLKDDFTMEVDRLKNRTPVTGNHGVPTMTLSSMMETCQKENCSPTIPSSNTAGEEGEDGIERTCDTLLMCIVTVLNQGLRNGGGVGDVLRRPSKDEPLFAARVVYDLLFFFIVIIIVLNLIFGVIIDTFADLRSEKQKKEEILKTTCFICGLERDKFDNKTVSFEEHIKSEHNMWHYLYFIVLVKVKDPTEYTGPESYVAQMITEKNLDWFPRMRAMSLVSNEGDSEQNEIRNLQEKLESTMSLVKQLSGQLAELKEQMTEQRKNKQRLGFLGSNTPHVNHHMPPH

Compound: O=P(O)(O)O[C@@H]1[C@H](O)[C@H](O)[C@@H](OP(=O)(O)O)[C@H](OP(=O)(O)O)[C@H]1O [IP3]
- EC50 (IP3R2 [1]): 74 ± 10 nM
- EC50 (IP3R2 [2]): 246 ± 17 nM
- EC50 (IP3R3): 255 ± 9 nM

— article PMC2857138 (The Journal of Biological Chemistry, 2010)
